TRPC6 inhibitor – blocks the mouse TRPC6 cation channel; Q61143; actives 1.1% (n = 310,000); B-score at 10 µM; HEK293-TRPC6, membrane potential dye, ACh-evoked depolarization; hits give low values;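 active = B-score under library mean minus 3 SD, initial fluorescence not abnormally high, positive integrated signal ratio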;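 also: B-score derived from integrated fluorescence ratio over the kinetic read; more negative B-score means stronger inhibition of depolarization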
TRPC4 potent – allosteric potentiators of mouse TRPC4 channel | actives 0.42% (n = 310,000) | B-score at 10 µM | Q9QUQ5 | HEK293 TRPC4beta/mu-opioid, DAMGO EC20, Fluo-4 Ca2+ flux; hits give high values | AID 2227;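 active = B-score of calcium response area above 5 SD of library B-scores, with initial fluorescence ratio within 5 SD of library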;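 also: B-score of integrated fluorescence ratio over time as area under calcium response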
Target sequence (Q9QUQ5 whole entry, looked up): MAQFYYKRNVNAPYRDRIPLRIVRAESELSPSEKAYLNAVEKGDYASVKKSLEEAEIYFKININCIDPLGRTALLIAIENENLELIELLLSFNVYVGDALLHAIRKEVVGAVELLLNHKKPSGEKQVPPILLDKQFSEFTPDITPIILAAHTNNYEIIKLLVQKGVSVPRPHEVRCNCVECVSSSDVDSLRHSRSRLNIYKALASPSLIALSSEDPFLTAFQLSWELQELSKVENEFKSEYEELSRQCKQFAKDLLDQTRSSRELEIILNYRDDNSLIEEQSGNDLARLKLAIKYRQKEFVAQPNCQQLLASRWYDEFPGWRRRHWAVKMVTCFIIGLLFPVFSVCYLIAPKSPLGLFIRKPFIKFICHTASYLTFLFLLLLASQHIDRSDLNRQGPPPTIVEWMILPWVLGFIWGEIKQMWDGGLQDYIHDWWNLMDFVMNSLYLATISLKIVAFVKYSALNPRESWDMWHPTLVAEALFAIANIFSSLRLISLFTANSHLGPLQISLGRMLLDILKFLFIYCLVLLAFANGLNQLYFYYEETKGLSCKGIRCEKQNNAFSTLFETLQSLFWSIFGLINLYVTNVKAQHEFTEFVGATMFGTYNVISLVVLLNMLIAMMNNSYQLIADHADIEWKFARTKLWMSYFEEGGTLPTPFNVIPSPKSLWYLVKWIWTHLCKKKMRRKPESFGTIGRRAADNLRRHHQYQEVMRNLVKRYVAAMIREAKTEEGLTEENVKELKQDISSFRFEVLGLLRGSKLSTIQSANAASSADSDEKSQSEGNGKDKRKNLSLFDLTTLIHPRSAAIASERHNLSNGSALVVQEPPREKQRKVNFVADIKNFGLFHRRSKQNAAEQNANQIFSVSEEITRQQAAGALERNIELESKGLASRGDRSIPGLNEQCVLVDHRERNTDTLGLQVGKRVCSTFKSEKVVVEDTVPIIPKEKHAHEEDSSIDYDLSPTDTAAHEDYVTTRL
TRPC4 agonist – TRPC4 (mouse) channel activation. HEK293 TRPC4beta/mu-opioid, Fluo4 calcium fluorescence; hits give high values. B-score at 10 µM. actives 0.49% (n = 310,000). Q9QUQ5;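 active = B-score above 5 SD of library B-scores, and initial fluorescence ratio not above library mean plus 5 SD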;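 also: positive B-score marks a calcium rise read as TRPC4 activation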
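Assay system: HEK293 stable line with TRPC4beta plus mu-opioid receptor. Times: dye 45 min RT, read 110 s. Measured by: kinetic Fluo4 calcium fluorescence. Measure: B score of integrated ratio. Controls: assay buffer as low control, maximal DAMGO as high control.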
TRPC6 activator – activates the mouse TRPC6 cation channel; actives 0.13% (n = 310,000); AID 2550; Q61143; B-score at 10 µM; HEK293-TRPC6 membrane potential dye fluorescence; hits give high values;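 active = B-score of the integrated fluorescence ratio above library mean plus 3 SD, and starting fluorescence ratio within library mean plus 5 SD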;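 also: higher score means more depolarization so channel activation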
Kir21 block – Kir2.1 (mouse) channel inhibition; B-score at 10 µM; AID 1672; P35561; actives 0.85% (n = 310,000); HEK293-Kir2.1, FluxOR thallium flux fluorescence; hits give low values;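 active = fluorescence ratio B-score at or below minus 3 SD of library scores, with starting-brightness B-score within 2 SD, cut at about -4.2 in these data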;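 also: channel flux triggered by added potassium and thallium sulfate stimulus; B-score of peak minus minimum fluorescence over baseline after thallium stimulus; more negative B-score means stronger Kir2.1 block with less thallium influx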
TRPC4 block – inhibitors of mouse TRPC4 channel; HEK293 TRPC4beta/mu-opioid, DAMGO-evoked Fluo4 calcium flux; hits give low values; B-score at 10 µM; actives 0.39% (n = 300,000); Q9QUQ5; AID 2247;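 active = B-score over 3 SD under the library average, no early fluorescence shift, positive overall ratio signal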
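Assay system: HEK293 cells with stable TRPC4beta plus mu-opioid receptor expression. Dosing: single dose. Measured by: Fluo4 Ca2+ flux fluorescence. Also added: DAMGO in two steps, submaximal then maximal. Read-out: B score from integrated Fluo4 fluorescence ratio.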
Starred values were filed as active, the others as inactive; i = inactive. Most compounds without a hit are left out; they make up all but 2.9% or so of the library.

SMILES	TRPC6 inhibitor	TRPC4 potent	TRPC4 agonist	TRPC6 activator	Kir21 block	TRPC4 block
O=C(NCCCN1CCN(c2cccc(Cl)c2)CC1)C1CCC(=O)N1Cc1ccccc1Cl (centres undefined)	i	i	i	i	-0.37	-6*
NS(=O)(=O)c1ccc(Oc2ccc(S(N)(=O)=O)cc2)cc1	i	96*	i	i	0.69	i
CC(C)CCn1c(CN2CCOCC2)nc2c1c(=O)n(C)c(=O)n2C	i	i	i	i	-0.82	i
CN(CCc1nc2ccc(Cl)cc2[nH]1)Cc1nc(CC2CC2)no1	i	i	105*	i	-0.49	i
COc1ccc(OC)c(NC(=O)CN2C(=O)CSc3ccc(S(=O)(=O)N4CCCC4)cc32)c1	i	i	i	i	0.53	i
O=C(Nc1ccccc1Oc1ccccc1)c1ccc(Br)o1	i	i	i	i	1.77	i
CN1CCN(c2ccc(CNS(=O)(=O)c3ccccc3)cc2)CC1	i	i	i	i	0	i
CCCn1c(-c2ccc(OC)cc2)nc2ccccc21	i	i	i	i	-4.49*	i
COc1cccc(-n2ccnc2SCC(=O)Nc2ccccc2)c1	i	i	i	i	-4.86*	i
CC(C)Oc1ccccc1OCCN(C)C	i	i	i	i	-1.93	i
Cc1cc(C)c(C(=O)COC(=O)CCn2c(C)csc2=O)cc1C	i	i	i	i	-4.47*	i
CCCCCCOC(=O)CCc1c(C)nc(N)[nH]c1=O	i	i	i	i	-0.97	i
Cc1noc(C)c1COC(=O)[C@@H](NC(=O)c1ccccc1Cl)C(C)C	i	48*	i	i	0	i
O=C(NCc1nnc(SCC(=O)N2CCN(c3ccccc3)CC2)o1)c1c(F)cccc1Cl	i	i	i	i	-1.94	i
CNS(=O)(=O)c1cccc(C(=O)OCC(=O)N2CC(C)OC(C)C2)c1 (centres undefined)	i	i	i	i	-1.24	i
O=C(O)c1ccc(Cl)cc1Nc1nc2cc(Cl)ccc2o1	i	i	i	i	0.75	-6*
COc1cccc(-c2nc(NCCN3CCOCC3)c3ccccc3n2)c1O	i	i	i	i	-0.12	i
COc1cc(Cl)cc2c1Sc1ccccc1/C2=C/CCN(C)C	i	i	i	i	-12.7*	i
CC1CCN(CCCOc2ccc(OCc3ccccc3)cc2)CC1	i	i	i	i	-7.15*	-6*
Cc1cc(N/N=C/c2ccccc2Cl)nc(NCc2ccccc2)n1	i	i	i	i	-2.25	i
COc1ccc(-n2nc3c(c2NC(C)=O)CS(=O)(=O)C3)cc1	i	i	i	i	1.65	i
COc1cc(/C=C2\SC(N3CCC(C)CC3)=NC2=O)ccc1O	i	i	i	i	-2.23	-6*
CCCCN(CC)CCNC(=O)Cn1cc2c(n1)-c1c(oc(C(=O)N3CCCC3)c1C)CC2	i	i	125*	i	2.13	i
CCOc1ccccc1NC(=O)CSc1nc2c(c(=O)n1C)SC(C)C2 (centres undefined)	i	i	i	i	-5.51*	i
O=C(/C=C/Nc1ccc(F)cc1F)c1ccc(Br)cc1	i	i	i	i	-0.88	i
SMILES	TRPC6 inhibitor	TRPC4 potent	TRPC4 agonist	TRPC6 activator	Kir21 block	TRPC4 block
COc1ccc(CCC(C)Nc2ccccc2F)cc1 (centres undefined)	i	i	i	i	0.01	i
CCN(C1CCCCC1)S(=O)(=O)c1ccc(OC)c(C)c1	i	i	i	i	-5.39*	i
COc1ccc(Br)cc1/C(C)=N/NC1=NCCN1	i	i	i	i	-1.48	i
COc1ccc(/C=C2\SC(=O)N(CC(=O)Nc3ccccc3O)C2=O)cc1OC	i	i	i	i	-0.09	i
NCCC(=O)N1c2ccccc2Sc2ccc(Cl)cc21	i	i	i	i	-4.78*	i
COc1cc(NS(=O)(=O)c2ccc(NC(=O)CCC(=O)O)cc2)nc(OC)n1	i	10*	i	i	1.43	i
CN(Cc1ccccc1)C(=O)c1cccc(N2C(=O)C3CC=CCC3C2=O)c1 (centres undefined)	i	i	i	i	1.41	i
Cc1ccc(C(=O)NNC(=O)C2CSC3(C)CCC(=O)N23)cc1 (centres undefined)	i	24*	i	i	-0.13	i
COc1cc(-c2cc3nc(C)c(C)c(=O)n3[nH]2)cc(OC)c1OC	i	i	i	i	-0.62	i
Cc1ccccc1C(=O)NC(=S)NC1CCSC1=O (centres undefined)	i	i	i	i	0.84	i
CN1CCCC(OC(=O)c2cc(F)c(F)c(F)c2F)C1 (centres undefined)	i	i	i	i	0	i
Cc1ccc(N(CC(=O)NC2CCCC2)C(=O)CNC(=O)c2cccs2)cc1F	i	i	i	i	-0.18	-7*
CN1CCN(NC(=O)Nc2cc(Cl)cc(Cl)c2)CC1	i	26*	i	i	1.92	i
S=C(Nc1ccccc1)Nc1cc(Cl)ccc1Oc1ccccc1	i	i	i	i	-1.34	-6*
OC(COc1ccc2ccccc2c1)Cn1ccnc1 (centres undefined)	i	11*	i	i	-1.23	i
COc1ccccc1N=Nc1c(C)[nH][nH]c1=O	i	i	i	i	0.89	i
CCCN(CC#CC(O)(c1ccccc1)c1cccnc1)CCC (centres undefined)	i	i	i	i	-0.13	i
CC1(C)CC2(CCO1)N1CC3(C)CN2CC(C)(C1)C3=O (centres undefined)	i	i	i	i	-1.11	i
COC(=O)C(C(=O)Nc1ccc(OC)cc1)C1CCCCCC1 (centres undefined)	i	i	i	i	1.38	i
Cc1ccc(-c2nc3cccnc3s2)cc1NS(=O)(=O)c1cccs1	i	i	i	i	-0.56	i
COc1ccccc1/C=C/C=N/N1CCN(Cc2ccccc2)CC1	i	i	i	i	0.87	i
NC(=O)c1nsc(C(=O)N(Cc2ccc(F)cc2)C(C(=O)NCC2CCCO2)c2ccc(F)cc2)c1N (centres undefined)	i	i	i	i	-0.94	-7*

High-throughput results: PubChem BioAssay, Johns Hopkins Ion Channel Center
